Assay results from ChEMBL document CHEMBL1140298, “Identification of borinic esters as inhibitors of bacterial cell growth and bacterial methyltransferases, CcrM and MenH” (2005).
Values after ≈ are worked out from the molar mass of the structure shown. Active and inactive are the calls of the source. The calls are words filed in the database; no cut-off is given here.

Key:
Enterococcus faecalis = test: Antibacterial activity against Enterococcus faecalis ATCC 29212; assay type: functional
Method in brief: (§1)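 MIC determined following NCCLS guidelines.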

Enterococcus faecium = test: Antibacterial activity against Enterococcus faecium CT26; assay type: functional; method in brief: as §1
Francisella tularensis = test: Antibacterial activity against Francisella tularensis; assay type: functional
Method in brief: (§2)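 MIC read-out, determined according to NCCLS guidelines.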

Bacillus subtilis = test: Antibacterial activity against Bacillus subtilis ATCC 23857; assay type: functional; method in brief: as §1
Moraxella catarrhalis = test: Antibacterial activity against Moraxella catarrhalis; assay type: functional; method in brief: as §1
Haemophilus influenzae = test: Antibacterial activity against Haemophilus influenzae ATCC 4976; assay type: functional; method in brief: as §1
[1] = system: Yersinia pseudotuberculosis; test: Antibacterial activity against Yersinia pseudotuberculosis ATCC 29833; assay type: functional; method in brief: as §2
[2] = system: Mycobacterium tuberculosis; test: Antibacterial activity against Mycobacterium tuberculosis H37Rv; assay type: functional; method in brief: as §2
[3] = system: Staphylococcus epidermidis; test: Antibacterial activity against Staphylococcus epidermidis ATCC 12228; assay type: functional; method in brief: as §1
Staphylococcus aureus = test: Antibacterial activity against Staphylococcus aureus ATCC 29213; assay type: functional; method in brief: as §1
Bacillus anthracis = test: Antibacterial activity against Bacillus anthracis; assay type: functional; method in brief: as §2
Caulobacter vibrioides [4] = test: Antibacterial activity against Caulobacter crescentus after 18 hrs; assay type: functional
Caulobacter vibrioides [5] = test: Inhibition of Caulobacter crescentus DNA methyltransferase CcrM assessed as transfer of [3H-Me] to DNA at 100 uM relative to control
Method in brief: (§3)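 Inhibitor at 100 uM; methyl transfer from [3H-Me]-AdoMet to DNA substrate measured, expressed as percent of activity without inhibitor.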

[6] = target: T1, Demethylmenaquinone methyltransferase (Bacillus subtilis (strain 168)) (UniProt P31113); test: Inhibition of Bacillus subtilis MenH methyltransferase assessed as {3H-Me] to DNA at 100 uM relative control
T1 sequence (whole entry): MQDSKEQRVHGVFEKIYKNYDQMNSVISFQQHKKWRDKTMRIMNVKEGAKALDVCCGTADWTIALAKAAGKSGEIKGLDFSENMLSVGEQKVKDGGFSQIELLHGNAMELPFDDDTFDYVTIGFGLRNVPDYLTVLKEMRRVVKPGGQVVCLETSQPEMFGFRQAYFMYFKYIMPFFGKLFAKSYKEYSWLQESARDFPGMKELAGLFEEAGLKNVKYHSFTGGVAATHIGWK
Method in brief: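 Lysate of E. coli JM109 overexpressing B. subtilis MenH (IPTG 1 mM induction, sonicated) in 0.1 M Tris-HCl pH 8.0, 10 mM MgCl2, 10 mM DTT, 1 uM FPP, 1 uM 1,4-dihydroxy-2-naphthoic acid, 1 uM IPP, 20 uM AdoMet plus [3H]-AdoMet; inhibitor 100 uM final; 37 °C 1 h; acid-methanol quench, hexane/2-propanol extraction, scintillation counting; triplicate; % of no-inhibitor activity.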

Escherichia coli = test: Inhibition of Escherichia coli DNA methyltransferase Dam assessed as transfer of [3H-Me] to DNA at 100 uM relative to control; method in brief: as §3

Row | Structure (SMILES) | MIC (Enterococcus faecalis) [µg/mL] | MIC (Enterococcus faecium) [µg/mL] | MIC (Francisella tularensis) [µg/mL] | MIC (Bacillus subtilis) [µg/mL] | MIC (Moraxella catarrhalis) [µg/mL] | MIC (Haemophilus influenzae) [µg/mL] | MIC [1] [µg/mL] | MIC [2] [µg/mL] | MIC [3] [µg/mL] | MIC (Staphylococcus aureus) [µg/mL] | MIC (Bacillus anthracis) [µg/mL] | MIC (Caulobacter vibrioides [4]) [µg/mL] | Activity (Caulobacter vibrioides [5]) | inhibition [6] [%] | Activity (Escherichia coli)
1 | C=CB(Oc1cccc2cccnc12)c1ccccc1Cl | 64 (≈ 218 µM) | 2 (≈ 6.81 µM) | 16 (≈ 54.5 µM) | 4 (≈ 13.6 µM) | 1 (≈ 3.41 µM) | 2 (≈ 6.81 µM) | 32 (≈ 109 µM) | 0.31 (≈ 1.06 µM) | 1 (≈ 3.41 µM) | 2 (≈ 6.81 µM) | – | – | – | – | –
2 | Clc1ccc(B(Oc2cccc3cccnc23)c2ccc(Cl)cc2)cc1 | 4 (≈ 10.6 µM) | 4 (≈ 10.6 µM) | 0.03 (≈ 0.0794 µM) | 2 (≈ 5.29 µM) | 2 (≈ 5.29 µM) | 8 (≈ 21.2 µM) | 64 (≈ 169 µM) | 0.31 (≈ 0.82 µM) | 2 (≈ 5.29 µM) | 2 (≈ 5.29 µM) | 6.25 (≈ 16.5 µM) | 4 (≈ 10.6 µM) | Active | – | –
3 | Clc1ccc(B(Oc2ccc(Cl)c3cccnc23)c2ccc(Cl)cc2)cc1 | 32 (≈ 77.6 µM) | 2 (≈ 4.85 µM) | 0.01 (≈ 0.0242 µM) | 32 (≈ 77.6 µM) | ≤ 0.125 | 0.25 (≈ 0.606 µM) | 8 (≈ 19.4 µM) | 0.62 (≈ 1.5 µM) | 0.25 (≈ 0.606 µM) | 0.5 (≈ 1.21 µM) | 5.3 (≈ 12.8 µM) | 2.6 (≈ 6.3 µM) | Active | – | –
4 | Cc1ccc2cccc(OB(c3ccc(Cl)cc3)c3ccc(Cl)cc3)c2n1 | 32 (≈ 81.6 µM) | 16 (≈ 40.8 µM) | 6 (≈ 15.3 µM) | – | – | – | – | – | 8 (≈ 20.4 µM) | 16 (≈ 40.8 µM) | – | 2 (≈ 5.1 µM) | Active | – | –
5 | C=CB(Oc1cccc2cccnc12)c1cccc(Cl)c1 | 64 (≈ 218 µM) | 4 (≈ 13.6 µM) | – | 4 (≈ 13.6 µM) | 4 (≈ 13.6 µM) | 4 (≈ 13.6 µM) | 16 (≈ 54.5 µM) | 0.62 (≈ 2.11 µM) | 1 (≈ 3.41 µM) | 2 (≈ 6.81 µM) | 8 (≈ 27.3 µM) | – | – | 50 | –
6 | Clc1ccc(C(Oc2cccc3cccnc23)c2ccc(Cl)cc2)cc1 | > 64 | > 64 | – | > 64 | – | > 64 | > 64 | > 5 | > 64 | > 64 | – | – | inactive | – | inactive
7 | C=CB(Oc1cccc2cccnc12)c1ccccc1 | > 64 | 4 (≈ 15.4 µM) | – | – | 2 (≈ 7.72 µM) | 16 (≈ 61.7 µM) | 32 (≈ 123 µM) | – | 1 (≈ 3.86 µM) | 2 (≈ 7.72 µM) | – | – | – | – | –
8 | C=CB(Oc1cccc2cccnc12)c1ccc(Cl)cc1 | > 64 | 4 (≈ 13.6 µM) | – | 4 (≈ 13.6 µM) | 1 (≈ 3.41 µM) | 2 (≈ 6.81 µM) | 32 (≈ 109 µM) | 0.62 (≈ 2.11 µM) | 1 (≈ 3.41 µM) | 2 (≈ 6.81 µM) | – | – | – | – | –
9 | C=CB(Oc1cccc2cccnc12)c1cccc(F)c1 | > 64 | 2 (≈ 7.22 µM) | 16 (≈ 57.7 µM) | 2 (≈ 7.22 µM) | 1 (≈ 3.61 µM) | 2 (≈ 7.22 µM) | 32 (≈ 115 µM) | 0.31 (≈ 1.12 µM) | 1 (≈ 3.61 µM) | 2 (≈ 7.22 µM) | 8 (≈ 28.9 µM) | – | – | – | –
10 | C=CB(Oc1cccc2cccnc12)c1cccc(C#N)c1 | 8 (≈ 28.2 µM) | 2 (≈ 7.04 µM) | 8 (≈ 28.2 µM) | 4 (≈ 14.1 µM) | 2 (≈ 7.04 µM) | 2 (≈ 7.04 µM) | 32 (≈ 113 µM) | 0.62 (≈ 2.18 µM) | 1 (≈ 3.52 µM) | 1 (≈ 3.52 µM) | 8 (≈ 28.2 µM) | – | – | – | –
11 | Clc1cccc(B(Oc2cccc3cccnc23)c2cccc(Cl)c2)c1 | 32 (≈ 84.6 µM) | 4 (≈ 10.6 µM) | 0.01 (≈ 0.0265 µM) | 2 (≈ 5.29 µM) | 2 (≈ 5.29 µM) | 8 (≈ 21.2 µM) | 32 (≈ 84.6 µM) | 0.62 (≈ 1.64 µM) | 2 (≈ 5.29 µM) | 1 (≈ 2.65 µM) | 6.25 (≈ 16.5 µM) | – | Active | – | –
12 | C=CB(Oc1cccc2cccnc12)c1ccc(F)c(Cl)c1 | 32 (≈ 103 µM) | 2 (≈ 6.42 µM) | – | 4 (≈ 12.8 µM) | 2 (≈ 6.42 µM) | 4 (≈ 12.8 µM) | 32 (≈ 103 µM) | 0.62 (≈ 1.99 µM) | 1 (≈ 3.21 µM) | 2 (≈ 6.42 µM) | – | – | – | – | –
13 | Fc1ccc(B(Oc2cccc3cccnc23)c2ccc(F)cc2)cc1 | 32 (≈ 92.7 µM) | 32 (≈ 92.7 µM) | – | – | 2 (≈ 5.79 µM) | 4 (≈ 11.6 µM) | – | 0.62 (≈ 1.8 µM) | 2 (≈ 5.79 µM) | 4 (≈ 11.6 µM) | – | 12.5 (≈ 36.2 µM) | – | – | –
